# Source: ChEMBL document CHEMBL4130479, “Scalaradial Is a Potent Inhibitor of Transient Receptor Potential Melastatin 2 (TRPM2) Ion Channels” (J Nat Prod, 2017)
# The source made the active and inactive calls. No cut-off for these calls is given here.
# Assays:
# [1] = molecular target: T1, Transient receptor potential cation channel subfamily M member 2 (Homo sapiens, UniProt O94759); assay: Inhibition of human FLAG-tagged TRPM2 expressed in HEK293 cells assessed as reduction in ADPR-induced intracellular […] at 20 to 200 nM measured after 60 mins by whole cell patch clamp electrophysiology method; format: cell-based
# T1 sequence (O94759 whole entry): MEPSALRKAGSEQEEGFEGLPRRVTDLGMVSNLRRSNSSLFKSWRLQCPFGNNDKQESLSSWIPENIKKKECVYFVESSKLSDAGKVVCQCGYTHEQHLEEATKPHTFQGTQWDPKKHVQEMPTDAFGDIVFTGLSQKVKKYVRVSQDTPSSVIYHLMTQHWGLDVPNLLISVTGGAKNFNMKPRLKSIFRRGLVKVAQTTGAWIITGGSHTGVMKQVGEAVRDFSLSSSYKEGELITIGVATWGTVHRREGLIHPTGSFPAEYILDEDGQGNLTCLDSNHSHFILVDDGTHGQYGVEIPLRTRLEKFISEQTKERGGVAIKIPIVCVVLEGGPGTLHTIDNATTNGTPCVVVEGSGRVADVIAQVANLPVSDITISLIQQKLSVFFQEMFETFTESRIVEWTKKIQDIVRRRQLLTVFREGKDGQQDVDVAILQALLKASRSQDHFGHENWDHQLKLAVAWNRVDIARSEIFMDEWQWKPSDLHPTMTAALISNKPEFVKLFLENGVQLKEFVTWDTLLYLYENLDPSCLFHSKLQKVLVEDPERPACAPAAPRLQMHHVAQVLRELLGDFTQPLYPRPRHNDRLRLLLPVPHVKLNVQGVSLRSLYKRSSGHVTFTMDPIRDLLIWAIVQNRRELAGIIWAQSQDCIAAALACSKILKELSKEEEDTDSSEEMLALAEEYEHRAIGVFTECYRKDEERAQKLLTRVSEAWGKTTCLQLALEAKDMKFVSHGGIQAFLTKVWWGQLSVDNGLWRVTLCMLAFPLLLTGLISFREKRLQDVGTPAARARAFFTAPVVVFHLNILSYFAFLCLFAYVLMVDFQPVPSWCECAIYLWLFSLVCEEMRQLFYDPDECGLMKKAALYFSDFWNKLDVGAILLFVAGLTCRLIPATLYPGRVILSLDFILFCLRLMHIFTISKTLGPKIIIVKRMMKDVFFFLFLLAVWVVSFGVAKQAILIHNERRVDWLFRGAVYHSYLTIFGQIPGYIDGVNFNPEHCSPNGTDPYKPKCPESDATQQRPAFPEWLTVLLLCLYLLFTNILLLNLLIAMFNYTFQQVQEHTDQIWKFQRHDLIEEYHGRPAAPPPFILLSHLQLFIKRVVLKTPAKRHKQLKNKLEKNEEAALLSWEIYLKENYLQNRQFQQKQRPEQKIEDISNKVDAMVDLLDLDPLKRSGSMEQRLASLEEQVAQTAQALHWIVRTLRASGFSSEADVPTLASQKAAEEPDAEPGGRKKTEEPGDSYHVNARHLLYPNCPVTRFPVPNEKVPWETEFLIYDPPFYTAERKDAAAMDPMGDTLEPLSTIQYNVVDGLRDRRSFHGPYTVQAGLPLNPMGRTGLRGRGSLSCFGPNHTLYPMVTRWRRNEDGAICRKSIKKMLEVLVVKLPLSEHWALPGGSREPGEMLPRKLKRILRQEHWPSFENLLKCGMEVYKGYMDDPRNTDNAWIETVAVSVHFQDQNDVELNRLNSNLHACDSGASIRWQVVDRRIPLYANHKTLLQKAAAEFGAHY
# How it was run: (§1)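 HEK293 cells stably carrying tetracycline-inducible FLAG-human TRPM2, induced 6–9 h, preincubated 30–60 min with compound in external Ringer's, 21–25 °C. Whole-cell patch clamp used K-glutamate pipette solution with 100 μM ADPR and Ca2+ buffered to 300 nM. Ramps from −100 to +100 mV over 50 ms at 0.5 Hz.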
# [2] = test system: HEK293; assay: Cytotoxicity against HEK293 cells assessed as effect on cell viability at 200 nM; format: cell-based; conditions: human, hek293, 0.2 µM
# How it was run: (§2)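 Tetracycline-induced human TRPM2-HEK293 cells preincubated 60 min with compound in serum-containing medium, then moved to standard external Ringer's with compound still present for whole-cell recording ([…] internal). Cells scored by eye for rounding, granule formation and blebbing.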
# [3] = test system: HEK293; assay: Cytotoxicity against HEK293 cells assessed as cell rounding at 200 nM; format: cell-based; conditions: human, hek293, 0.2 µM; how it was run: as §2
# [4] = test system: HEK293; assay: Cytotoxicity against HEK293 cells assessed as granule formation at 200 nM; format: cell-based; conditions: human, hek293, 0.2 µM; how it was run: as §2
# [5] = test system: HEK293; assay: Cytotoxicity against HEK293 cells assessed as cell blebbing at 200 nM; format: cell-based; conditions: human, hek293, 0.2 µM; how it was run: as §2
# [6] = molecular target: T1, Transient receptor potential cation channel subfamily M member 2; assay: Inhibition of human TRPM2 expressed in HEK293 cells assessed as reduction in ADPR-induced intracellular calcium flux at 0 mV holding potential by whole cell patch clamp electrophysiology method; format: cell-based
# How it was run: (§3)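 Human FLAG-TRPM2 in HEK293 cells, induced with tetracycline for 6–9 h and incubated 30–60 min in external Ringer's (0.1–2 μM) before patching. Pipette was K-glutamate, Ca2+ buffered to 300 nM, with 100 μM ADPR. Ramps ran −100 to +100 mV from a 0 mV holding potential, 0.5 Hz.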
# [7] = molecular target: T1, Transient receptor potential cation channel subfamily M member 2; assay: Inhibition of human FLAG-tagged TRPM2 expressed in HEK293 cells assessed as reduction in ADPR-induced intracellular calcium flux at 5 uM measured within 60 mins by whole cell patch clamp electrophysiology method; format: cell-based
# How it was run: (§4)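 TRPM2-HEK293 cells incubated with the sPLA2 inhibitors in standard external Ringer's. Whole-cell currents were recorded within the first 60 min using K-glutamate pipette with 100 μM ADPR. Current at −80 mV was normalized to same-day controls, n = 3–17.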
# [8] = test system: HEK293; assay: Cytotoxicity against HEK293 cells assessed as cell death at 25 to 50 uM measured for 1 hr; format: cell-based; conditions: human, hek293, 1 h
# [9] = molecular target: T1, Transient receptor potential cation channel subfamily M member 2; assay: Inhibition of human FLAG-tagged TRPM2 expressed in HEK293 cells assessed as reduction in ADPR-induced intracellular calcium flux at 1 uM measured within 60 mins by whole cell patch clamp electrophysiology method; format: cell-based; how it was run: as §4
# [10] = test system: HEK293; assay: Cytotoxicity against HEK293 cells assessed as cell death at 5 to 10 uM measured for 1 hr; format: cell-based; conditions: human, hek293, 1 h
# [11] = molecular target: T1, Transient receptor potential cation channel subfamily M member 2; assay: Inhibition of human FLAG-tagged TRPM2 expressed in HEK293 cells assessed as reduction in ADPR-induced intracellular calcium flux after 30 to 60 mins by whole cell patch clamp electrophysiology method; format: cell-based; how it was run: as §3
# [12] = molecular target: T1, Transient receptor potential cation channel subfamily M member 2; assay: Inhibition of human FLAG-tagged TRPM2 expressed in HEK293 cells assessed as reduction in ADPR-induced intracellular calcium flux at 2 uM by whole cell patch clamp electrophysiology method; format: cell-based; conditions: TDE = time-dependent effect
# [13] = molecular target: T1, Transient receptor potential cation channel subfamily M member 2; assay: Inhibition of human FLAG-tagged TRPM2 expressed in HEK293 cells assessed as reduction in ADPR-induced intracellular calcium flux at 2 uM treated for 6 hrs followed by compound washout measured within 5 mins by whole cell patch clamp electrophysiology method; format: cell-based
# [14] = molecular target: Transient receptor potential cation channel subfamily M member 7 (Mus musculus) (UniProt Q923J1); assay: Inhibition of mouse FLAG-tagged TRPM7 expressed in HEK293 cells assessed as reduction in BAPTA-induced intracellular calcium flux at 0.1 to 2 uM by whole cell patch clamp electrophysiology method; format: cell-based; conditions: TDE = time-dependent effect
# How it was run: (§5)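 Mouse FLAG-TRPM7 in HEK293 cells, induced with tetracycline for 19–22 h and incubated with 100 nM–2 μM compound in culture medium from 15 min (maximum 60 min) before patching. Pipette was K-glutamate with 10 mM K-BAPTA. Ramps ran −100 to +100 mV, 0.5 Hz. Current at +80 mV and 200 s was normalized, and IC50 came from a fit.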
# [15] = molecular target: Transient receptor potential cation channel subfamily M member 7 (Mus musculus, UniProt Q923J1); assay: Inhibition of mouse FLAG-tagged TRPM7 expressed in HEK293 cells assessed as reduction in BAPTA-induced intracellular calcium flux after 15 to 60 mins by whole cell patch clamp electrophysiology method; format: cell-based; how it was run: as §5
# [16] = molecular target: ORAI1/STIM1 (Homo sapiens) (UniProt Q96D31+Q13586); assay: Inhibition of EGFP-tagged Orai1/STIM1 (unknown origin) expressed in HEK293 cells assessed as reduction in BAPTA-induced calcium release activated calcium channel currents at 2 uM after 30 to 60 mins by whole cell patch clamp method; format: cell-based
# How it was run: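 HEK293 cells stably expressing STIM1 and transiently transfected with CRACM1 (Orai1)-IRES-EGFP, recorded 24–48 h after transfection and picked by EGFP. Cells were exposed for 30–60 min. External solution held 10 mM CaCl2 (NaCl/TEA-based, pH 7.2). Pipette was Cs-glutamate with 20 mM Cs-BAPTA and 20 μM IP3. Ramps ran −150 to +150 mV over 50 ms at 0.5 Hz, read at −80 mV.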
# [17] = molecular target: Transient receptor potential cation channel subfamily M member 4 (Homo sapiens) (UniProt Q8TD43); assay: Inhibition of TRPM4 in human Jurkat T cells assessed as reduction in intracellular calcium flux at 500 nM within 60 mins by whole cell patch clamp electrophysiology method; format: cell-based
# Sequence of Transient receptor potential cation channel subfamily M member 4 (Homo sapiens) (Q8TD43 whole entry): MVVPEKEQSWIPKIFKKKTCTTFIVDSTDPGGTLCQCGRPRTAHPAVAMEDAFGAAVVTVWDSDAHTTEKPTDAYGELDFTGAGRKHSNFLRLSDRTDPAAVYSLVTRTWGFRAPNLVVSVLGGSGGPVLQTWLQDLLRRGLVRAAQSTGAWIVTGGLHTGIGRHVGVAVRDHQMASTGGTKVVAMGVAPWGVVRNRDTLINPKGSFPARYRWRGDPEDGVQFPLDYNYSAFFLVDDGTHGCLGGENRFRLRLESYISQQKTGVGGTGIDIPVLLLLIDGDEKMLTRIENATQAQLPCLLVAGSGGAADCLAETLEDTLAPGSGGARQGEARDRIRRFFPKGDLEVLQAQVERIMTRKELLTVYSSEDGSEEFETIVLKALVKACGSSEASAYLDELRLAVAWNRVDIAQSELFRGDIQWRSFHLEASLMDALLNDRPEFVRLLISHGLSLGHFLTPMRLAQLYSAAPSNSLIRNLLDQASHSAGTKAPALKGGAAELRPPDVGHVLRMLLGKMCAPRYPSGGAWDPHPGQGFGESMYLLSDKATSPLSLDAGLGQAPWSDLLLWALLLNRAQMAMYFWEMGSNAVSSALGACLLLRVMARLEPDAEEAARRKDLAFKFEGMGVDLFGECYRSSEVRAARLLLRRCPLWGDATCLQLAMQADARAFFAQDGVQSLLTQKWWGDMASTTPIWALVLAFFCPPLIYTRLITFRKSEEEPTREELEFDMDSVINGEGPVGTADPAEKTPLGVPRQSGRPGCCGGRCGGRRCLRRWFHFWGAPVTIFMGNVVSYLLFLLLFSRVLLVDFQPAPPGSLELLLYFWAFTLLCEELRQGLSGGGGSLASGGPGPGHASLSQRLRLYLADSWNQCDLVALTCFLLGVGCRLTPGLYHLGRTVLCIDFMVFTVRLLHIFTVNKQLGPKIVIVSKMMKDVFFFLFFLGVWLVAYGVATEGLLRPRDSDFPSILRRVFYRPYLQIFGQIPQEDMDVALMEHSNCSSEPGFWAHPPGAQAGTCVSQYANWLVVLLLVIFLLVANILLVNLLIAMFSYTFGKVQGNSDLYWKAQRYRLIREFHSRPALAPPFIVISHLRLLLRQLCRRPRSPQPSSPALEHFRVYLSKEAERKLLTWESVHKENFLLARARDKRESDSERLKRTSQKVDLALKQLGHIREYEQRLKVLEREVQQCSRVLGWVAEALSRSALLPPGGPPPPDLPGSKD
# How it was run: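 Endogenous TRPM4-like currents in Jurkat T cells, preincubated in standard external solution and recorded within 60 min. Pipette was Cs-glutamate with intracellular Ca2+ clamped to 2 μM. Ramps ran −100 to +100 mV over 50 ms at 0.5 Hz, and current was normalized and plotted against time.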
# [18] = molecular target: Transient receptor potential cation channel subfamily V member 1 (Rattus norvegicus) (UniProt O35433); assay: Inhibition of TRPV1 in rat INS-1 cells assessed as reduction in intracellular calcium flux at 500 nM measured within 60 mins by whole cell patch clamp method; format: cell-based
# Sequence of Transient receptor potential cation channel subfamily V member 1 (Rattus norvegicus) (O35433 whole entry): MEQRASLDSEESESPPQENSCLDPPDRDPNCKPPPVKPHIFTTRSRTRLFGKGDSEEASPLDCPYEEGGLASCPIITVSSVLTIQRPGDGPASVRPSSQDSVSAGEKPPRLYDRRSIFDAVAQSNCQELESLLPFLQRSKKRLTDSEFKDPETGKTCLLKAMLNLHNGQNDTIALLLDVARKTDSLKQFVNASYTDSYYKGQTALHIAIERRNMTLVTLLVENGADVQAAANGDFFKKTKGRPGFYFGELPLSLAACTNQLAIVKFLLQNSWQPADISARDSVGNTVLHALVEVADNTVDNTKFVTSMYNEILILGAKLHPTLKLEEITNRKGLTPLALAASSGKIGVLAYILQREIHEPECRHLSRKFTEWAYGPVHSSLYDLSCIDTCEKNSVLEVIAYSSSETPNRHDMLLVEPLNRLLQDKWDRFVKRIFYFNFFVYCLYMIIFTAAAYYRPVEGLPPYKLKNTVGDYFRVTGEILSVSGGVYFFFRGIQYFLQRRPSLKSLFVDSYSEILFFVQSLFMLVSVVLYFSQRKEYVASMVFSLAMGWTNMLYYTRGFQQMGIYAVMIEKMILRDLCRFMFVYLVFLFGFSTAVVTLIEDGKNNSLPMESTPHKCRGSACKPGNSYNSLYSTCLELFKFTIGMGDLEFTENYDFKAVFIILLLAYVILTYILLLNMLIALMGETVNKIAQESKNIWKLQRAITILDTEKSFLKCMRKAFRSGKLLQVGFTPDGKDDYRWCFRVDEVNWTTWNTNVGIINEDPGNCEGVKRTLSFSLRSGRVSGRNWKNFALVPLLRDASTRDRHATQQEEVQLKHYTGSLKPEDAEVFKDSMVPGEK
# How it was run: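 Endogenous TRPV1-like currents in INS-1 cells, preincubated in external solution and recorded within 60 min. Pipette was Cs-glutamate with Ca2+ unbuffered. Current was activated by 10 μM capsaicin in the bath. Ramps ran −100 to +100 mV, 50 ms, 0.5 Hz.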
# [19] = molecular target: Transient receptor potential cation channel subfamily M member 2 (Rattus norvegicus, UniProt E9PTA2); assay: Inhibition of TRPM2 in rat INS-1 cells assessed as reduction in ADPR-induced intracellular calcium flux measured after 60 mins by whole cell patch clamp electrophysiology method; format: cell-based
# Sequence of Transient receptor potential cation channel subfamily M member 2 (Rattus norvegicus, UniProt E9PTA2) (E9PTA2 whole entry): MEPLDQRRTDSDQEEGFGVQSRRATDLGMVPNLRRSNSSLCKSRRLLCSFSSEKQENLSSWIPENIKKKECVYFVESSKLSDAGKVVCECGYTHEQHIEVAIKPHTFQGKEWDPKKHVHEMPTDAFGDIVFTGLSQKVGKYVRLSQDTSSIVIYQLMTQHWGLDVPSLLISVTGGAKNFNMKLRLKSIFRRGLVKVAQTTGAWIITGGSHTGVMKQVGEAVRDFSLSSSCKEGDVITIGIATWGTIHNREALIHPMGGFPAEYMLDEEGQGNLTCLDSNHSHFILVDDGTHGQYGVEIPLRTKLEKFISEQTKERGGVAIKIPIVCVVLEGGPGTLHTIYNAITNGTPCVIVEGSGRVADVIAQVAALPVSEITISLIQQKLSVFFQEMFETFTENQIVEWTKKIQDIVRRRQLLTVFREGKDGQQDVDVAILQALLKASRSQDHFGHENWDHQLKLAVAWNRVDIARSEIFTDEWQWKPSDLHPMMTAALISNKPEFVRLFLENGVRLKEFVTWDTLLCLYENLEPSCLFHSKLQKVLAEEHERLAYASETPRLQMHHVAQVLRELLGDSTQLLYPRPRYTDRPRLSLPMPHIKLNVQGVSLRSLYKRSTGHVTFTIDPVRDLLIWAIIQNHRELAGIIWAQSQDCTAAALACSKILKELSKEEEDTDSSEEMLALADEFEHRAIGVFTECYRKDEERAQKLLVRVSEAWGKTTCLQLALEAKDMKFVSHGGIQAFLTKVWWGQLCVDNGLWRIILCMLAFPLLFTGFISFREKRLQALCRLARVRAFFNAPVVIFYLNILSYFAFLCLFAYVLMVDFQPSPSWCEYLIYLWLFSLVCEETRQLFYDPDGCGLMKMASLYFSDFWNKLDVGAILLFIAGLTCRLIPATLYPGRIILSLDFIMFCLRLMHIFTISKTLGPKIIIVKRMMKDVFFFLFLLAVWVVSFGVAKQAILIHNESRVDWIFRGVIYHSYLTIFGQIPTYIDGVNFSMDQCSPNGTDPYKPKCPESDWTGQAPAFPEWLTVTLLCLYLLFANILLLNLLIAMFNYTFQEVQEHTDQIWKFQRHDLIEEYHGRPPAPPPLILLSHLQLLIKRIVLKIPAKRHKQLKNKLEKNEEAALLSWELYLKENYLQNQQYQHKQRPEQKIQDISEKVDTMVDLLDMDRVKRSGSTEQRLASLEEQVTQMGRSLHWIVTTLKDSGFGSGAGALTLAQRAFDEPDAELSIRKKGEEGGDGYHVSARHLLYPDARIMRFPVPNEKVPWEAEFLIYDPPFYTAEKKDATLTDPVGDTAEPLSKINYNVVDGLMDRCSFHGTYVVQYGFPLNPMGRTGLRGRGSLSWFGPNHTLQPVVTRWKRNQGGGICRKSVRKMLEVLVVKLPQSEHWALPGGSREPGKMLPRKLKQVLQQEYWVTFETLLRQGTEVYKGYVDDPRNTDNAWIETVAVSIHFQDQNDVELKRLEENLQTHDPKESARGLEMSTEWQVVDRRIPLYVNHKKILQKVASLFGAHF
# How it was run: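 Whole-cell TRPM2 currents in INS-1 cells at 21–25 °C. Pipette was Cs-glutamate with ADPR and no Ca2+ chelator. Compound (10 nM–2 μM) in external Ringer's, recorded within the first 60 min of incubation. Ramps ran −100 to +100 mV, 50 ms, 0.5 Hz. Current at −80 mV and 50 s was normalized to control, and IC50 came from a dose–response fit.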
# [20] = test system: INS1; assay: Cytotoxicity against rat INS-1 cells assessed as granule formation; format: cell-based
# How it was run: (§6)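 INS-1 cells (RPMI, 10% FBS, 37 °C, 5% CO2) kept under continual scalaradial exposure in standard external solution during whole-cell patching. Cells were scored by eye for rounding, granule formation and blebbing over at least 1 h.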
# [21] = test system: INS1; assay: Cytotoxicity against rat INS-1 cells assessed as cell rounding; format: cell-based; how it was run: as §6
# [22] = test system: INS1; assay: Cytotoxicity against rat INS-1 cells assessed as cell blebbing; format: cell-based; how it was run: as §6
# [23] = test system: INS1; assay: Cytotoxicity against rat INS-1 cells at 500 nM measured for 1 hr; format: cell-based; conditions: ins1, 1 h, 0.5 µM; how it was run: as §6
# [24] = molecular target: T2, Phospholipase A2 (Apis mellifera, UniProt P00630); assay: Inhibition of bee venom PLA2
# T2 sequence (P00630 whole entry): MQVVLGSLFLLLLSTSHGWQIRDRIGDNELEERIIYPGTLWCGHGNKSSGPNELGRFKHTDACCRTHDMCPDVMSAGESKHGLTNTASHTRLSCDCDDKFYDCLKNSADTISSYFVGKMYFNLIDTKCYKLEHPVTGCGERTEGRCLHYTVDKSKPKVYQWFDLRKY
# [25] = Inhibition of recombinant human sPLA2 using [1-14C]oleate-labelled autoclaved Escherichia coli as substrate measured after 15 mins
# [26] = molecular target: T1, Transient receptor potential cation channel subfamily M member 2; assay: Inhibition of human FLAG-tagged TRPM2 expressed in HEK293 cells assessed as reduction in ADPR-induced intracellular calcium flux at 200 to 2000 nM measured after 60 mins by whole cell patch clamp electrophysiology method; format: cell-based; how it was run: as §1
# [27] = test system: HEK293; assay: Cytotoxicity against HEK293 cells assessed as effect on cell viability at 2 uM; format: cell-based; conditions: human, hek293, 2 µM
# [28] = test system: HEK293; assay: Cytotoxicity against HEK293 cells assessed as cell rounding at 2 uM; format: cell-based; conditions: human, hek293, 2 µM
# [29] = test system: HEK293; assay: Cytotoxicity against HEK293 cells assessed as granule formation at 2 uM; format: cell-based; conditions: human, hek293, 2 µM
# [30] = test system: HEK293; assay: Cytotoxicity against HEK293 cells assessed as cell blebbing at 2 uM; format: cell-based; conditions: human, hek293, 2 µM
# [31] = molecular target: T1, Transient receptor potential cation channel subfamily M member 2; assay: Inhibition of human FLAG-tagged TRPM2 expressed in HEK293 cells assessed as reduction in H2O2-induced intracellular calcium flux pretreated for 30 secs followed by H2O2 addition measured for 120 secs by […]; format: cell-based
# [32] = molecular target: T1, Transient receptor potential cation channel subfamily M member 2; conditions: HEK293, 100 nM
# [33] = molecular target: T1, Transient receptor potential cation channel subfamily M member 2; assay: Inhibition of human FLAG-tagged TRPM2 expressed in HEK293 cells assessed as reduction in ADPR-induced intracellular calcium flux at 20 uM measured within 60 mins by whole cell patch clamp electrophysiology method; format: cell-based
# How it was run: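 Tetracycline-induced HEK293 cells stably carrying FLAG-human TRPM2 were incubated with inhibitor in standard external Ringer's (pH 7.2). Whole-cell recordings were made during the first 60 min at 21–25 °C. Pipette: K-glutamate with unbuffered Ca2+ plus 100 μM ADPR. Ramps ran −100 to +100 mV over 50 ms at 0.5 Hz. Current was taken at −80 mV as % of same-day controls (n = 3–17).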
structure (smiles),measurement,setting,value
COC[C@H]1OC(=O)c2coc3c2[C@@]1(C)C1=C(C3=O)[C@@H]2CCC(=O)[C@@]2(C)C[C@H]1OC(C)=O [WORTMANNIN],inhibition,[1],inactive
same,Activity,[2],Toxic
same,Activity,[3],Toxic
same,Activity,[4],Toxic
same,Activity,[5],Toxic
CCCCCc1ccc(/C=C/C(=O)Nc2ccccc2C(=O)O)cc1,IC50,[6],4500 nM
O=C(O)CC[C@@H](Cc1ccc(OCc2ccccc2)cc1)NC(=O)CCCCCCc1ccccc1,inhibition,[7],inactive
same,Activity,[8],Toxic
CCCCCCCCCCCCCCCCOCC(COCC)OP(=O)([O-])OC.[Li+] (stereo not given),inhibition,[9],inactive
same,Activity,[10],Toxic
CC(=O)O[C@H]1C[C@@H]2[C@@]3(C)CCCC(C)(C)[C@@H]3CC[C@@]2(C)[C@@H]2CC=C(C=O)[C@H](C=O)[C@@]12C [SCALARADIAL],IC50,[11],210 nM
same,inhibition,[11],Dose-dependent effect
same,inhibition,[12],Tde
same,inhibition,[13],inactive
same,inhibition,[14],Tde
same,IC50,[15],760 nM
same,inhibition,[16],inactive
same,inhibition,[17],inactive
same,inhibition,[18],inactive
same,IC50,[19],330 nM
same,Activity,[20],Toxic
same,Activity,[21],Toxic
same,Activity,[22],Toxic
same,Activity,[23],Non-Toxic
same,IC50,[24],70 nM
same,IC50,[25],5400 nM
O=c1[nH]c2ccccc2n1C1CCN(Cc2ccc(-c3nc4cc5[nH]cnc5cc4nc3-c3ccccc3)cc2)CC1,inhibition,[26],inactive
same,Activity,[27],Toxic
same,Activity,[28],Toxic
same,Activity,[29],Toxic
same,Activity,[30],Toxic
CN(C)CC(=O)Nc1ccc2[nH]c(=O)c3ccccc3c2c1,IC50,[31],25 nM
same,inhibition,[32],inactive
O=C1NCCc2c(OCCCCN3CCCCC3)cccc21,IC50,[31],600 nM
same,inhibition,[33],inactive
